Calls of active or inactive are those of the source.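 Rule for the calls: active = inhibition of 30% or more at any tested concentration; inactive = the rest.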

The assay concerns the target M18 aspartyl aminopeptidase (Plasmodium falciparum 3D7). As to the kind of experiment: PfM18AAP inhibitors, dose response, biochemical, QFRET fluorogenic substrate (AID 588678). The following applies: recombinant PFM18AAP, H-Glu-NHMec fluorogenic substrate cleavage. A digest of the protocol: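 System: Recombinant PFM18AAP enzyme | Amount: PFM18AAP enzyme at 5 µg/mL final | Compound: Ten concentrations, 1:2 steps | Schedule: Enzyme reaction with compounds, 90 min at room temperature | Detection: NHMec fluorescence at 370 nm excitation, 460 nm emission | Repeats: Triplicate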

In the case of `COc1ccc(CCNC2CCN(C)CC2)cc1OC`, under “at 100 µM (top of the series)”, the inhibition result is “inactive”.

In general, IC50 refers to the concentration needed to halve the response being measured. Turning to `Cc1nc(NCCc2ccc(O)c(O)c2)c2c3c(sc2n1)CCC3`, the half-inhibitory concentration (IC50) is 13.9 µM.

Regarding `COc1cccc(CCNc2c3ccccc3nc3ccccc23)c1`, the inhibition result (at 100 µM (top of the series)) was “inactive”.

On to `CCOc1cccc(-c2nc(-c3ccc(O)c(O)c3)cs2)c1`, for which the IC50 was 9.57 µM.

For `COc1ccc(CCNC2CCN(Cc3ccccc3)CC2)cc1OC`, the inhibition entry (at 100 µM (top of the series)) is “inactive”.

Take `COc1ccc(CNc2c3ccccc3nc3ccccc23)cc1OC`: for the setting “at 100 µM (top of the series)”, the inhibition result is “inactive”.

As to `Oc1ccc(CNc2c3ccccc3nc3ccccc23)cc1O`, the inhibition result (at 100 µM (top of the series)) was “inactive”.

As to `O=c1ccc2cc(O)c(O)cc2o1`, the concentration for half-maximal inhibition (IC50) is 44.2 µM.

As for `Cc1c(-c2ccccc2)[nH]c(-c2ccc(O)c(O)c2)[n+]1O`, the IC50 was 17 µM.

Consider `NCc1cc2c3c(c(=O)oc2c(O)c1O)CCC3`, for which, where the note is “at 100 µM (top of the series)”, the inhibition entry is “inactive”.

With `O=c1cc(CN2CCN(Cc3ccccc3)CC2)c2ccc(O)c(O)c2o1`, the IC50 is 49.1 µM.

Regarding `O=C(O)CCCNc1c2ccccc2nc2ccccc12`, for the setting “at 50 µM (top of the series)”, the inhibition result was “inactive”.

For `Oc1ccc(-c2csc(Cc3cc4ccccc4[nH]3)n2)cc1O`, the IC50 is 12.6 µM.

As to `COc1ccc(CCNc2ccc3ccccc3c2)cc1OC`, the inhibition result (at 100 µM (top of the series)) is “inactive”.

On to `Cc1ccc(-c2nc(-c3ccc(O)c(O)c3)cs2)cc1`, for which the IC50 was 9.45 µM.

In the case of `COc1ccc(CCNc2c3c(nc4ccccc24)CCCC3)cc1OC`, the inhibition entry (at 100 µM (top of the series)) was “inactive”.

As for `COc1ccc(CCNc2cccc3ccccc23)cc1OC`, the inhibition entry (at 100 µM (top of the series)) was “inactive”.

`COc1ccc(CCNc2ccnc3ccccc23)cc1OC`: the inhibition result (at 100 µM (top of the series)) was “inactive”.

With `COc1ccc(CCN(C)c2ccnc3ccccc23)cc1OC`, where the note is “at 100 µM (top of the series)”, the inhibition entry was “inactive”.

Consider `O=c1cc(CO)oc(CN2CCCCC2)c1O`, for which the inhibition result (at 100 µM (top of the series)) was “inactive”.

Regarding `COc1ccc(CCN2CCc3ccccc3C2)cc1OC`, the inhibition result (at 100 µM (top of the series)) is “inactive”.

As to `Oc1ccc(CCNc2c3ccccc3nc3ccccc23)cc1`, the inhibition entry (at 100 µM (top of the series)) is “inactive”.

Consider `O=S1(=O)c2ccccc2-c2cc(-c3nc(-c4ccc(O)c(O)c4)[nH]c3-c3ccccc3)ccc21`, for which the half-maximal inhibitory concentration (IC50) is 16.9 µM.

As to `O=C1OCCN1CCc1nc(-c2ccc(O)c(O)c2)cs1`, the IC50 is 8.07 µM.

`Oc1ccc(CCCNc2c3ccccc3nc3ccccc23)cc1O`: the IC50 is 27.9 µM.

Turning to `Oc1ccc(CCNc2c3c(nc4ccccc24)CCCC3)cc1O`, the IC50 is 10.2 µM.

`COc1ccc(-c2nc(-c3ccccc3)c(-c3ccccc3)[nH]2)cc1OC`: the inhibition result (at 100 µM (top of the series)) is “inactive”.

As to `COc1ccc(CCNc2c3ccccc3nc3ccccc23)cc1`, the inhibition entry (at 100 µM (top of the series)) was “inactive”.

For `COc1ccc2c(c1)C(=O)C(N)CC2` (stereo not drawn), the IC50 was 74.5 µM.

For the molecule `CCC(C)c1ccc(N)c(O)c1` (stereo not drawn), the concentration for half-maximal inhibition (IC50) was 19.5 µM.

Consider `Oc1ccc(CCN2CCc3ccccc3C2)cc1O`, for which the half-maximal inhibitory concentration (IC50) was 22.3 µM.

Consider `Nc1cc(C(=O)c2ccccc2)ccc1O`, for which the half-inhibitory concentration (IC50) is 51.4 µM.

As to `Oc1ccc(CCNC2CCN(Cc3ccccc3)CC2)cc1O`, the IC50 was 26.6 µM.

Take `COc1ccc(CCN(C)c2ccncc2)cc1OC`: the inhibition result (at 100 µM (top of the series)) was “inactive”.

In the case of `COc1ccc(-c2csc(-c3ccccc3)n2)cc1OC`, the inhibition entry (at 100 µM (top of the series)) is “inactive”.

As for `O=C(O)CCCCNc1c2ccccc2nc2ccccc12`, the inhibition result (at 50 µM (top of the series)) was “inactive”.

With `O=c1ccn(CCNc2c3ccccc3nc3ccccc23)cc1OCc1ccccc1`, the inhibition result (at 100 µM (top of the series)) is “inactive”.

On to `Oc1ccc(CCNc2cncc3ccccc23)cc1O`, for which the concentration for half-maximal inhibition (IC50) is 11.4 µM.

As to `Oc1ccc(CCNc2ccc3ccccc3c2)cc1O`, the concentration for half-maximal inhibition (IC50) was 11.6 µM.

With `Cc1c(OCc2ccccc2)c(=O)ccn1CCNc1c2ccccc2nc2ccccc12`, the inhibition result (at 100 µM (top of the series)) is “inactive”.

For the molecule `COc1ccc(-c2csc(-c3ccccc3OC)n2)cc1OC`, the inhibition entry (at 100 µM (top of the series)) was “inactive”.

Regarding `Oc1ccc(CCNc2cccc3ccccc23)cc1O`, the IC50 was 5.4 µM.

`COc1ccc(CCNc2c3ccccc3nc3ccccc23)cc1OC`: the inhibition result (at 100 µM (top of the series)) was “inactive”.

For the molecule `O=C(c1ccco1)N1CCN(Cc2cc(=O)c(O)c[nH]2)CC1`, the inhibition result (at 100 µM (top of the series)) was “inactive”.

As for `COc1ccc(CCN(C)CCc2ccccc2)cc1OC`, for the setting “at 100 µM (top of the series)”, the inhibition entry was “inactive”.

On to `COc1ccc(CCNc2ccncc2)cc1OC`, for which the inhibition result (at 100 µM (top of the series)) is “inactive”.

Regarding `Cc1c(O)c(=O)ccn1CCNc1c2ccccc2nc2ccccc12`, the inhibition result (at 100 µM (top of the series)) is “inactive”.

On to `CCC(C)C(=O)Nc1ccccc1N` (stereo not drawn), for which, where the note is “at 100 µM (top of the series)”, the inhibition entry was “inactive”.

Consider `Oc1ccc(CCNC(c2ccccc2)c2ccccc2)cc1O`, for which the concentration for half-maximal inhibition (IC50) was 10.5 µM.

For the molecule `COc1ccc(CCN2CCN(C)CC2)cc1OC`, the inhibition entry (at 100 µM (top of the series)) was “inactive”.

In the case of `COc1ccc(CCNc2cncc3ccccc23)cc1OC`, the inhibition entry (at 100 µM (top of the series)) is “inactive”.

Take `CN(CCc1ccc(O)c(O)c1)c1ccnc2ccccc12`: the IC50 is 4.85 µM.

On to `COc1ccc(CCN(C)c2c3ccccc3nc3ccccc23)cc1OC`, for which the inhibition result (at 100 µM (top of the series)) is “inactive”.

Turning to `CN(CCc1ccc(O)c(O)c1)c1ccncc1`, the IC50 was 8.38 µM.

Consider `COc1cccc(-c2nc(-c3ccc(OC)c(OC)c3)cs2)c1`, for which, under “at 100 µM (top of the series)”, the inhibition entry is “inactive”.

For the molecule `CCC(C)C(=O)Nc1ccccc1O` (stereo not drawn), under “at 100 µM (top of the series)”, the inhibition entry is “inactive”.

In the case of `COc1ccc(CCCNc2c3ccccc3nc3ccccc23)cc1OC`, the inhibition result (at 100 µM (top of the series)) was “inactive”.

As to `O=C1c2ccc3c4c(ccc(c24)C(=O)N1O)CC3`, the inhibition entry (at 50 µM (top of the series)) was “inactive”.

In the case of `CC(C)(C)C(=O)OCc1nc(-c2ccc(O)c(O)c2)cs1`, the IC50 was 13.1 µM.

In the case of `COc1ccc(CC(=O)O)cc1OC`, the inhibition entry (at 100 µM (top of the series)) is “inactive”.

In the case of `NCCNc1c2ccccc2nc2ccccc12`, the inhibition result (at 100 µM (top of the series)) is “inactive”.

Take `COc1ccc(CCC(=O)O)cc1OC`: the inhibition entry (at 100 µM (top of the series)) is “inactive”.

For the molecule `O=C(c1ccco1)N1CCN(Cc2cc(=O)c(O)co2)CC1`, the inhibition entry (at 100 µM (top of the series)) is “inactive”.

These data come from PubChem BioAssay AID588678 (Southern Research Specialized Biocontainment Screening …, 2011).
